How the values were obtained:
[1] = system: Rattus norvegicus; assay: Analgesic activity in albino rat assessed as increase in tail withdrawal latency at 20 mg/kg, po after 2 hrs relative to control; type: functional
In short: (§1)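 Male albino rats, 120-150 g, five per group, free access to food and water. Compounds given orally at 20 mg/kg; control group kept, diclofenac Na reference at 20 mg/kg po. Tail withdrawal after immersion in 55 °C water. Reaction time read at 1, 2 and 4 h. Reported as mean ± S.E. and as % increase over basal values. ANOVA with Student-Newman-Keuls, P < 0.05.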

[2] = system: Rattus norvegicus; assay: Antiinflammatory activity in albino rat assessed as inhibition of formalin-induced paw edema at 20 mg/kg, po qd administered 7 days measured on day 1 post formalin challenge by plethysmometric analysis relative to control; type: functional
In short: (§2)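 Sub-acute model in rats. Compounds given orally at 20 mg/kg daily for 7 consecutive days. 2% formalin (0.1 ml) injected subplantar into left hind paw under light ether anaesthesia 1 h after the day-1 dose, with a second injection on day 3. Paw volume measured plethysmographically on days 1 and 8. Inhibition calculated versus control.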

[3] = system: Rattus norvegicus; assay: Antiinflammatory activity in albino rat assessed as inhibition of formalin-induced paw edema at 20 mg/kg, po administered 1 hr prior to formalin challenge measured after 4 hrs by plethysmometric analysis relative to control; type: functional
In short: (§3)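 Male albino rats, 180-200 g, five per group. Test compounds given orally at 20 mg/kg; diclofenac Na reference at 20 mg/kg po. After 1 h, 2% formalin (0.1 ml) injected subplantar into left hind paw under light ether anaesthesia. Paw volume read by water plethysmometer at 0, 1, 2 and 4 h. % inhibition of edema increase (Vt−Vo) calculated versus control; mean ± S.E.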

[4] = system: Rattus norvegicus; assay: Antiinflammatory activity in albino rat assessed as inhibition of formalin-induced paw edema at 20 mg/kg, po qd administered 7 days measured on day 8 post formalin challenge by plethysmometric analysis relative to control; type: functional; in short: as §2
[5] = system: Rattus norvegicus; assay: Antiinflammatory activity in albino rat assessed as inhibition of formalin-induced paw edema at 20 mg/kg, po administered 1 hr prior to formalin challenge measured after 1 hr by plethysmometric analysis relative to control; type: functional; in short: as §3
[6] = system: Rattus norvegicus; assay: Analgesic activity in albino rat assessed as increase in tail withdrawal latency at 20 mg/kg, po after 1 hr relative to control; type: functional; in short: as §1
[7] = system: Rattus norvegicus; assay: Antiinflammatory activity in albino rat assessed as inhibition of formalin-induced paw edema at 20 mg/kg, po administered 1 hr prior to formalin challenge measured after 2 hrs by plethysmometric analysis relative to control; type: functional; in short: as §3
[8] = system: Rattus norvegicus; assay: Analgesic activity in albino rat assessed as increase in tail withdrawal latency at 20 mg/kg, po after 4 hrs relative to control; type: functional; in short: as §1
[9] = system: Rattus norvegicus; assay: Antiinflammatory activity in po dosed albino rat assessed as inhibition of formalin-induced paw edema administered 1 hr prior to formalin challenge measured after 2 hrs by plethysmometric analysis; type: functional
In short: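 Male albino rats, 180-200 g, groups of five, dosed orally at 5, 10, 20, 40 and 50 mg/kg. After 1 h, 2% formalin (0.1 ml) injected subplantar into left hind paw. Paw edema inhibition measured plethysmometrically 2 h after formalin injection. ED50 derived from these doses.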

[10] = Acute toxicity in po dosed rat assessed as mortality after 24 hrs; type: organism-based; conditions: in vivo, read-out: ALD50
In short: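 Male rats, 180-200 g, groups of five, fasted 24 h before dosing. Compounds given orally at graded doses of 0.1-0.3 g/kg body weight. Mortality at each dose level recorded after 24 h to estimate approximate acute lethal dose (ALD50).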

[11] = system: Rattus norvegicus; assay: Ulcerogenic activity in albino rat assessed as appearance of hyperemia at 300 mg/kg, po bid administered for 3 days measured after 6 hrs post last dose relative to control; type: toxicity, organism-based; set-up: dose 300 mg/kg, route oral; conditions: in vivo
In short: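 Rats received 300 mg/kg per day orally as two equal doses at 0 and 12 h for three successive days, with water ad libitum. Controls received 1% gum acacia orally. Animals were killed with diethyl ether 6 h after the last dose. Stomachs were removed and inspected grossly for hyperemia and ulceration. Diclofenac Na served as reference.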

SMILES | Activity [1] [%] | inhibition in vivo at 20 mg/kg [2] [%] | inhibition in vivo at 20 mg/kg [3] [%] | inhibition in vivo at 20 mg/kg [4] [%] | inhibition in vivo at 20 mg/kg [5] [%] | Activity [6] [%] | inhibition in vivo at 20 mg/kg [7] [%] | Activity [8] [%] | ED50 [9] [mg/kg] | LD50 at 24 h [10] [mg/kg] | Activity [11]
Cc1ccc(Nc2nn3c(=O)c4c(C)c(C)sc4nc3[nH]2)cc1 | 31 | 33 | 18 | 24 | 21 | 23 | 5 | 44 | – | – | –
CCOC(=O)Cc1nn2c(=O)c3c(C)c(C)sc3nc2[nH]1 | 47 | 47 | 56 | 40 | 47 | 19 | 53 | 62 | 28.1 | > 300 | 20%
Cc1sc2nc3[nH]c(CC(=O)Nc4ccccc4)nn3c(=O)c2c1C | 36 | 50 | 40 | 37 | 42 | 21 | 37 | 51 | 26.1 | > 300 | 20%
Cc1sc2nc3[nH]c(CC(=O)Nc4ccc(Cl)cc4)nn3c(=O)c2c1C | 32 | 36 | 29 | 38 | 33 | 28 | 28 | 40 | – | – | –
COc1ccc(NC(=O)Cc2nn3c(=O)c4c(C)c(C)sc4nc3[nH]2)cc1 | 35 | 41 | 43 | 38 | 47 | 14 | 40 | 42 | 18.4 | > 300 | Non-toxic
Cc1sc2nc3ncc(-c4ccccc4)nn3c(=O)c2c1C | 34 | 38 | 34 | 38 | 14 | 17 | 28 | 50 | – | – | –
Cc1sc2nc3ncc(-c4ccc(Cl)cc4)nn3c(=O)c2c1C | 11 | 36 | 20 | 18 | 14 | 6 | 12 | 23 | – | – | –
O=C([O-])Cc1ccccc1Nc1c(Cl)cccc1Cl.[Na+] [DICLOFENAC SODIUM] | – | 44 | 52 | 40 | 38 | 30 | – | 56 | 25.1 | – | 20%
